ChEMBL document CHEMBL3632612, “Discovery of WQ-3810: Design, synthesis, and evaluation of 7-(3-alkylaminoazetidin-1-yl)fluoro-quinolones as orally active antibacterial agents” (Eur J Med Chem, 2015)
In brackets after ≈: the same amount, converted by molar mass.

Key:
Klebsiella pneumoniae [1] = assay: Antibacterial activity against Klebsiella pneumoniae KC-1 assessed as growth inhibition at 128 to 0.002 mg/L incubated for 18 hrs at 37 degC by agar dilution method; type: functional; conditions: KC-1, 18 h
Procedure, shortened: (§1)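 Agar dilution on Mueller Hinton agar per Japanese Society of Chemotherapy standard method; about 10⁴ cfu inoculated onto plates holding two-fold dilution series; incubation 37°C, 18 h; MIC read as growth endpoint.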

Klebsiella pneumoniae [2] = assay: Antibacterial activity against Klebsiella pneumoniae DT-S assessed as growth inhibition at 128 to 0.002 mg/L incubated for 18 hrs at 37 degC by agar dilution method; type: functional; procedure, shortened: as §1
Salmonella typhimurium = assay: Antibacterial activity against Salmonella typhimurium IFO13245 assessed as growth inhibition at 128 to 0.002 mg/L incubated for 18 hrs at 37 degC by agar dilution method; type: functional, Salmonella enterica subsp. enterica serovar Typhimurium; conditions: Salmonella enterica, IFO13245, 18 h; procedure, shortened: as §1
Enterobacter cloacae = assay: Antibacterial activity against Enterobacter cloacae IFO13535 assessed as growth inhibition at 128 to 0.002 mg/L incubated for 18 hrs at 37 degC by agar dilution method; type: functional; conditions: IFO13535, 18 h; procedure, shortened: as §1
Proteus vulgaris = assay: Antibacterial activity against Proteus vulgaris IFO3167 assessed as growth inhibition at 128 to 0.002 mg/L incubated for 18 hrs at 37 degC by agar dilution method; type: functional; conditions: IFO3167, 18 h; procedure, shortened: as §1
Proteus mirabilis = assay: Antibacterial activity against Proteus mirabilis IFO3849 assessed as growth inhibition at 128 to 0.002 mg/L incubated for 18 hrs at 37 degC by agar dilution method; type: functional; conditions: IFO3849, 18 h; procedure, shortened: as §1
Serratia marcescens [3] = assay: Antibacterial activity against Serratia marcescens IFO3736 assessed as growth inhibition at 128 to 0.002 mg/L incubated for 18 hrs at 37 degC by agar dilution method; type: functional; conditions: IFO3736, 18 h; procedure, shortened: as §1
Serratia marcescens [4] = assay: Antibacterial activity against Serratia marcescens T-55 assessed as growth inhibition at 128 to 0.002 mg/L incubated for 18 hrs at 37 degC by agar dilution method; type: functional; conditions: T-55, 18 h; procedure, shortened: as §1
Morganella morganii = assay: Antibacterial activity against Morganella morganii W1026 assessed as growth inhibition at 128 to 0.002 mg/L incubated for 18 hrs at 37 degC by agar dilution method; type: functional; conditions: W1026, 18 h; procedure, shortened: as §1
Providencia rettgeri = assay: Antibacterial activity against Providencia rettgeri W1008 assessed as growth inhibition at 128 to 0.002 mg/L incubated for 18 hrs at 37 degC by agar dilution method; type: functional; conditions: W1008, 18 h; procedure, shortened: as §1
Pseudomonas aeruginosa [5] = assay: Antibacterial activity against Pseudomonas aeruginosa IFO3445 assessed as growth inhibition at 128 to 0.002 mg/L incubated for 18 hrs at 37 degC by agar dilution method; type: functional; conditions: IFO3445, 18 h; procedure, shortened: as §1
Pseudomonas aeruginosa [6] = assay: Antibacterial activity against Pseudomonas aeruginosa E-2 assessed as growth inhibition at 128 to 0.002 mg/L incubated for 18 hrs at 37 degC by agar dilution method; type: functional; conditions: E-2, 18 h; procedure, shortened: as §1
Pseudomonas aeruginosa [7] = assay: Antibacterial activity against Pseudomonas aeruginosa 15846 assessed as growth inhibition at 128 to 0.002 mg/L incubated for 18 hrs at 37 degC by agar dilution method; type: functional; conditions: Pseudomonas aeruginosa, 15846, 18 h; procedure, shortened: as §1
[8] = system: Acinetobacter calcoaceticus; assay: Antibacterial activity against Acinetobacter calcoaceticus Ac-54 assessed as growth inhibition at 128 to 0.002 mg/L incubated for 18 hrs at 37 degC by agar dilution method; type: functional; conditions: Ac-54, 18 h; procedure, shortened: as §1
[9] = Drug excretion in Sprague-Dawley rat urine at 10 mg/kg, po after 24 hrs by HPLC; type: ADME, organism-based; conditions: read-out: Drug excretion
Procedure, shortened: (§2)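 Six-week male Sprague-Dawley rats, fasted overnight; oral dose suspended in 0.5% methylcellulose, iv dose dissolved in 0.04 N NaOH. Urine from intact rats in metabolic cages, bile from bile duct-cannulated rats, 0–24 h. Bile alkaline-hydrolysed (1 N NaOH, 37°C, 1 h) to convert glucuronides; HPLC with UV 290 nm and internal standard; % of dose; mean ± S.D., three rats.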

[10] = Drug excretion in Sprague-Dawley rat bile assessed as unmetabolized form at 10 mg/kg, po after 24 hrs by HPLC; type: ADME, organism-based; conditions: read-out: Drug excretion; procedure, shortened: as §2
[11] = Oral drug absorption in Sprague-Dawley rat at 10 mg/kg, po after 24 hrs by HPLC; type: ADME, organism-based; conditions: in vivo
Procedure, shortened: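 Absorption rate computed as total urinary plus biliary excretion (% of dose, summed means) after oral dosing divided by total after iv dosing; excretion measured in fasted male Sprague-Dawley rats by HPLC over 24 h, bile glucuronides alkaline-hydrolysed.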

[12] = Solubility of the compound in JP2 solution at pH 6.8 after 24 hrs at 25 degC by HPLC; type: physicochemical
Procedure, shortened: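 Excess solid shaken in JP2 (50 mM potassium dihydrogenphosphate, pH 6.8) at 25°C for 24 h to equilibrium, filtered 0.45 µm; filtrate concentration by reversed-phase UPLC, UV 290 nm; mean ± S.D., n=3.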

[13] = Passive permeability of the compound after 5 hrs at 25 degC by PAMPA assay; type: physicochemical; conditions: read-out: Peff
Procedure, shortened: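 PAMPA: 10 µM compound in PBS with 5% MeOH in donor, PBS acceptor; 25°C, 5 h; both sides quantified by HPLC; Peff derived from donor/acceptor concentrations, volumes, 0.3 cm² filter area and 18,000 s; mean ± S.D., n=3.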

[14] = Drug excretion in Sprague-Dawley rat at 10 mg/kg, po after 24 hrs by HPLC; type: ADME, organism-based; conditions: in vivo, read-out: Drug excretion; procedure, shortened: as §2
DNA gyrase = DNA gyrase (Escherichia coli, UniProt P0AES4+P0AES6); assay: Inhibition of Escherichia coli DNA gyrase preincubated for 5 mins at 37 degC before addition of relaxed pBR322 as substrate by supercoiling assay; type: protein-complex assay
Escherichia coli [15] = assay: Antibacterial activity against Escherichia coli NIHJ assessed as growth inhibition at 128 to 0.002 mg/L incubated for 18 hrs at 37 degC by agar dilution method; type: functional; procedure, shortened: as §1
Escherichia coli [16] = assay: Antibacterial activity against Escherichia coli KC-14 assessed as growth inhibition at 128 to 0.002 mg/L incubated for 18 hrs at 37 degC by agar dilution method; type: functional; conditions: KC-14, 18 h; procedure, shortened: as §1
Escherichia coli [17] = assay: Antibacterial activity against Escherichia coli 177 assessed as growth inhibition at 128 to 0.002 mg/L incubated for 18 hrs at 37 degC by agar dilution method; type: functional; conditions: Escherichia coli, 177, 18 h; procedure, shortened: as §1
Citrobacter freundii = assay: Antibacterial activity against Citrobacter freundii IFO1268 assessed as growth inhibition at 128 to 0.002 mg/L incubated for 18 hrs at 37 degC by agar dilution method; type: functional; conditions: IFO1268, 18 h; procedure, shortened: as §1

Row | Structure (SMILES) | MIC (Klebsiella pneumoniae [1]) [µg/mL] | MIC (Klebsiella pneumoniae [2]) [µg/mL] | MIC (Salmonella typhimurium) [µg/mL] | MIC (Enterobacter cloacae) [µg/mL] | MIC (Proteus vulgaris) [µg/mL] | MIC (Proteus mirabilis) [µg/mL] | MIC (Serratia marcescens [3]) [µg/mL] | MIC (Serratia marcescens [4]) [µg/mL] | MIC (Morganella morganii) [µg/mL] | MIC (Providencia rettgeri) [µg/mL] | MIC (Pseudomonas aeruginosa [5]) [µg/mL] | MIC (Pseudomonas aeruginosa [6]) [µg/mL] | MIC (Pseudomonas aeruginosa [7]) [µg/mL] | MIC [8] [µg/mL] | dose excreted at 24 h [9] [%] | IC50 (DNA gyrase) [nM] | MIC (Escherichia coli [15]) [µg/mL] | MIC (Escherichia coli [16]) [µg/mL] | MIC (Escherichia coli [17]) [µg/mL] | MIC (Citrobacter freundii) [µg/mL] | other results
1 | CCCNC1CN(c2c(F)cc3c(=O)c(C(=O)O)cn(-c4nc(N)c(F)cc4F)c3c2C)C1 | 0.21 (≈ 0.455 µM) | 0.21 (≈ 0.455 µM) | 0.21 (≈ 0.455 µM) | 0.21 (≈ 0.455 µM) | 0.21 (≈ 0.455 µM) | 0.21 (≈ 0.455 µM) | 0.21 (≈ 0.455 µM) | 0.21 (≈ 0.455 µM) | 0.21 (≈ 0.455 µM) | 0.21 (≈ 0.455 µM) | 0.21 (≈ 0.455 µM) | 0.21 (≈ 0.455 µM) | 0.21 (≈ 0.455 µM) | 0.21 (≈ 0.455 µM) | 17 | 412 | 0.012 (≈ 0.026 µM) | 0.012 (≈ 0.026 µM) | 0.012 (≈ 0.026 µM) | 0.21 (≈ 0.455 µM) | dose excreted at 24 h [10]: 74%; Fa at 24 h [11]: > 90%; solubility at 24 h [12]: 41 µg/mL (≈ 88.9 µM); Papp at 5 h [13]: 1.1 ×10⁻⁶ cm/s; dose excreted at 24 h [14]: 91%
2 | Cc1c(N2CC(NC(C)C)C2)c(F)cc2c(=O)c(C(=O)O)cn(-c3nc(N)c(F)cc3F)c12 | 0.17 (≈ 0.368 µM) | 0.17 (≈ 0.368 µM) | 0.17 (≈ 0.368 µM) | 0.17 (≈ 0.368 µM) | 0.17 (≈ 0.368 µM) | 0.17 (≈ 0.368 µM) | 0.17 (≈ 0.368 µM) | 0.17 (≈ 0.368 µM) | 0.17 (≈ 0.368 µM) | 0.17 (≈ 0.368 µM) | 0.17 (≈ 0.368 µM) | 0.17 (≈ 0.368 µM) | 0.17 (≈ 0.368 µM) | 0.17 (≈ 0.368 µM) | 24 | 433 | 0.01 (≈ 0.0217 µM) | 0.01 (≈ 0.0217 µM) | 0.01 (≈ 0.0217 µM) | 0.17 (≈ 0.368 µM) | dose excreted at 24 h [10]: 68%; Fa at 24 h [11]: > 90%; solubility at 24 h [12]: 41 µg/mL (≈ 88.9 µM); Papp at 5 h [13]: 1.2 ×10⁻⁶ cm/s; dose excreted at 24 h [14]: 92%
3 | Cc1c(N2CC(NC(C)(C)C)C2)c(F)cc2c(=O)c(C(=O)O)cn(-c3nc(N)c(F)cc3F)c12 | 0.57 (≈ 1.2 µM) | 0.57 (≈ 1.2 µM) | 0.57 (≈ 1.2 µM) | 0.57 (≈ 1.2 µM) | 0.57 (≈ 1.2 µM) | 0.57 (≈ 1.2 µM) | 0.57 (≈ 1.2 µM) | 0.57 (≈ 1.2 µM) | 0.57 (≈ 1.2 µM) | 0.57 (≈ 1.2 µM) | 0.57 (≈ 1.2 µM) | 0.57 (≈ 1.2 µM) | 0.57 (≈ 1.2 µM) | 0.57 (≈ 1.2 µM) | – | 694 | 0.038 (≈ 0.0799 µM) | 0.038 (≈ 0.0799 µM) | 0.038 (≈ 0.0799 µM) | 0.57 (≈ 1.2 µM) | –
4 | C[C@H]1COc2c(N3CCN(C)CC3)c(F)cc3c(=O)c(C(=O)O)cn1c23.C[C@H]1COc2c(N3CCN(C)CC3)c(F)cc3c(=O)c(C(=O)O)cn1c23.O [LEVOFLOXACIN] | 0.12 | 0.12 | 0.12 | 0.12 | 0.12 | 0.12 | 0.12 | 0.12 | 0.12 | 0.12 | – | – | – | 0.12 | – | – | 0.019 | 0.019 | 0.019 | 0.12 | –
